Hck Nef HTS: human Hck-Nef kinase inhibition | P08631 | Recombinant Hck-YEEI plus Nef, Z-Lyte FRET kinase assay | inhibition, % at 20 µM | 220,000 tested, 0.68% active;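 active = Hck-Nef kinase inhibition above about 50%, limit read from the data; inactive = inhibition below that limit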
Runt-CBFb FRET: Runt domain-CBFb interaction inhibition; Q01196+Q13951; Cerulean-Runt/Venus-CBFb FRET ratio 530/480, 1 h; inhibition, % at 20 µM; 220,000 tested, 0.46% active; AID 1496;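 active = inhibition over about 50% at 20 µM in the single-dose screen, limit read from the data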
Target sequence (Q01196 whole entry, looked up, the tested form may be a part): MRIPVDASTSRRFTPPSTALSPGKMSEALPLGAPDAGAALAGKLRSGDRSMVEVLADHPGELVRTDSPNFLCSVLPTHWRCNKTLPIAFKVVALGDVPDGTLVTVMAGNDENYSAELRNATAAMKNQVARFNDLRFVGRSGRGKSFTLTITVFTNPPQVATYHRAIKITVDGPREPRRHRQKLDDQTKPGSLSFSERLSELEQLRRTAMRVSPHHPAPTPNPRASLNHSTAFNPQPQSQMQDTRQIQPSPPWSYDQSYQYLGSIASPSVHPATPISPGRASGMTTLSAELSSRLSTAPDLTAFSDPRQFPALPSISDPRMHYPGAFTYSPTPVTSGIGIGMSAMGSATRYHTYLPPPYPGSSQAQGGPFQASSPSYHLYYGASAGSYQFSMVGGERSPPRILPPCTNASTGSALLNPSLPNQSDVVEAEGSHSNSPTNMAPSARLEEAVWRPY
Target sequence (Q13951 whole entry, looked up, the tested form may be a part): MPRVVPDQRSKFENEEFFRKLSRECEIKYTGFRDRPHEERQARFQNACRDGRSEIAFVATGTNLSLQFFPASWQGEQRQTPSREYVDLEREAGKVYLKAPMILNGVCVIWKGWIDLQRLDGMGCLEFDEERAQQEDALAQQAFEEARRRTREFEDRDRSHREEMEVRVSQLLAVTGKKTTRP
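Assay system: Cerulean-tagged RUNX1 Runt domain (FRET donor) fusion protein / Amount: 100 nM each of Venus-CBFb and Cerulean-Runt domain / Medium: Tris buffer pH 7.5 with salts and BSA / Also added: Venus-CBFb 100 nM / Schedule: 1 h complex formation plus 1 h compound treatment, room temperature / Signal: FRET fluorescence / Read-out: loss of energy transfer signal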
CaV13 ICDI inh: Primary screen for inhibitors of IQ motif and Ca2+-dependent inactivation inhibitor domain binding in CACNA1D, Förster resonance energy transfer in living cells, … | 340,000 tested, 0.098% active | HEK cells, CFP/YFP FRET ICDI-IQ, plate reader, 10 min; percent FRET-ratio fall versus neutral wells | inhibition, % at 12.3 µM;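 active = mean replicate inhibition of at least 30% and at least 1% of replicates passing that level; inconclusive = only one of the two criteria is met; inactive = neither criterion is met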
Runt-SMMHC FRET: blocks binding of human RUNX1 Runt domain to CBFb-SMMHC | Cerulean-Runt/Venus-CBFb-SMMHC FRET ratio 530/480, 1 h | inhibition, % at 20 µM | 220,000 tested, 0.74% active | AID 1434;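 active = mean inhibition across duplicate retests at 20 µM reaching about 50%, limit read from the data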;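 also: inhibitors lower the FRET ratio by blocking Runt binding to CBFb-SMMHC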
RanGTP-Imp inh: disruptors of Ran-importin-beta complex formation – biochemical, FRET, CFP-Ran, YFP-importin-beta, homogeneous, primary screen. inhibition, % (no concentration beside the values). cell-free CFP-Ran/YFP-importin-beta FRET ratio. 300,000 tested, 1.1% active. AID 2216;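 active = more than half of the replicate wells show a fall in the fluorescence ratio signal beyond about 16%, limit read from the data, passing the limit was not always enough; inconclusive = exactly half of the replicate wells pass the set limit; inactive = fewer than half of replicates pass the limit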
YIC FRET counter: counter-screen YIC FRET for RanGTP-importin-beta inhibitors | shares compounds with RanGTP-Imp inh | 1,000 tested, 40% active | AID 435026 | IC50, µM | Purified YIC probe, intramolecular FRET ratio YFP/CFP;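 active = fitted half-maximal inhibitory concentration no more than tenfold above the top dose tested; inconclusive = flat fit with 30 to 70% activity, or poor fit; inactive = half-maximal concentration beyond tenfold above the top dose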
Hck-Nef confirm: Hck-Nef kinase inhibition, confirmation; Recombinant Hck-YEEI:Nef, Z-Lyte FRET kinase assay; shares compounds with Hck Nef HTS; 1,300 tested, 28% active; calls only at 10 µM; AID 463188;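 active = average inhibition of at least 50%, with Z-scores no higher than 3 in both the phospho-tyrosine peptide and fluorescence counterscreens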
Each line names hits and unclear results; the compound was inactive in the other large screens (follow-up assays come after a bar, where shown). Shown are actives, neighbours in structure and some others; about 1.5% of the full set was active somewhere.

CC(=O)Nc1c(-c2ccc(Cl)cc2)c(=O)c2ccccc2n1C	RanGTP-Imp inh inconclusive (no result: Hck Nef HTS, Runt-CBFb FRET, Runt-SMMHC FRET)
CC1(c2ccccc2)CC(C)(C)N2C(=O)/C(=C3\SC(=S)NC3=O)c3cccc1c32 (stereo unspecified)	Hck Nef HTS 94 | Hck-Nef confirm active
N=C1S/C(=C\c2ccc(-c3ccccc3C(=O)O)o2)C(=O)N1c1ccc2c(c1)OCO2	Hck Nef HTS 85 | Hck-Nef confirm active
O=C(CN1C(=O)S/C(=C\c2ccc(-c3cc(C(=O)O)ccc3Cl)o2)C1=O)Nc1ccc2c(c1)OCO2	none (no result: Hck Nef HTS, Runt-CBFb FRET, Runt-SMMHC FRET, RanGTP-Imp inh)
CCOc1ccc(NC(=O)CN2C(=O)c3cccc4cccc2c34)cc1	none (no result: Hck Nef HTS, Runt-CBFb FRET, Runt-SMMHC FRET, RanGTP-Imp inh)
CCOC(=O)c1cc2c(=O)n3cccc(C)c3nc2n(Cc2cccnc2)c1=N	none (no result: Runt-CBFb FRET, CaV13 ICDI inh, Runt-SMMHC FRET, RanGTP-Imp inh)
COCCNc1nc(-c2cc(C)n(CCc3ccc(OC)cc3)c2C)cs1	Hck Nef HTS 51 (no result: Runt-CBFb FRET) | Hck-Nef confirm inactive
CCC/C=N/NC(=O)c1ccc(F)cc1	none
CCN(CC)Cc1c(O)c(Cl)cc2c3c(c(=O)oc12)CCCC3	Hck Nef HTS 113, Runt-CBFb FRET 107, RanGTP-Imp inh 48 | YIC FRET counter 23
CCc1c(C)c2cc(Cl)c(O)c(CN(CC)CC)c2oc1=O	Hck Nef HTS 115, Runt-CBFb FRET 95, Runt-SMMHC FRET 65, RanGTP-Imp inh 26 | YIC FRET counter 27
Cc1cccc(Nc2nnc(SC/C(O)=C(\C#N)c3nc4ccccc4[nH]3)s2)c1C	RanGTP-Imp inh 26
COc1ccccc1CCNC(=O)CCNS(=O)(=O)c1ccc(NC(C)=O)cc1	none (no result: Hck Nef HTS, Runt-CBFb FRET, Runt-SMMHC FRET, RanGTP-Imp inh)
Cc1nc(-c2nc(-c3c(C(=O)NNC(=O)c4ccc(Cl)cc4)noc3C)cs2)cs1	RanGTP-Imp inh 17
N#C/C(=C/c1ccc(-c2ccc([N+](=O)[O-])cc2)o1)C(=O)Nc1nc(-c2cccs2)cs1	none (no result: Hck Nef HTS, Runt-CBFb FRET, Runt-SMMHC FRET, RanGTP-Imp inh)
Cc1ccc(S(=O)(=O)N(CC(O)CN2CCCCC2)c2ccccc2)cc1 (stereo unspecified)	none
O=C(Cc1cc(=O)oc2cc(O)ccc12)NCC1CCC(C(=O)O)CC1 (stereo unspecified)	Hck Nef HTS 62, Runt-CBFb FRET 108, Runt-SMMHC FRET 62, RanGTP-Imp inh 32 | YIC FRET counter 9.8
CCCCCCOC(=O)C(C#N)c1nc2ccccc2nc1N1CCCCC1 (stereo unspecified)	RanGTP-Imp inh 30.6
O=C(N/N=C/c1cccc([N+](=O)[O-])c1)c1ccccc1-n1cccc1	Hck Nef HTS 58 | Hck-Nef confirm inactive
COc1ccc(C2=NOC(C(=O)Nc3cc(C)on3)C2)cc1OC (stereo unspecified)	none
CCc1cc(=O)oc2c(CN3CCN(C)CC3)c(O)c(Cl)cc12	Hck Nef HTS 163, Runt-CBFb FRET 100, Runt-SMMHC FRET 91, RanGTP-Imp inh 32 | YIC FRET counter 33
Cc1cc(C(=O)N/N=C/c2ccco2)c2ccccc2n1	none
Cn1c2ccccc2c(=O)c2c(=O)n(Cc3ccco3)c(-c3ccc(C(C)(C)C)cc3)nc21	Hck Nef HTS 55 (no result: CaV13 ICDI inh) | Hck-Nef confirm inactive
CCOC(=O)CNC(=O)c1ccc(OCC(F)(F)F)cc1	none
O=C(CSc1nncn1-c1ccccc1)Nc1ccc(N2CCOCC2)cc1	none
CCC/C=N/NC(=O)c1cccc(Br)c1	Hck Nef HTS 119 | Hck-Nef confirm inactive
O=[N+]([O-])c1ccccc1C=NNc1ccccc1	none (no result: Hck Nef HTS, Runt-CBFb FRET, Runt-SMMHC FRET, RanGTP-Imp inh)
Cc1ccc(S(=O)(=O)Nc2ccc(N(C)C)cc2)cc1	Hck Nef HTS 85 | Hck-Nef confirm inactive
Cc1ccc(N2C=Nc3ccc(C)c4nc(C)cc2c34)cc1	Runt-CBFb FRET 52, Runt-SMMHC FRET 60, RanGTP-Imp inh 99
O=C(Cc1ccc(NC(=O)C2CCN(C(=O)CCc3ccccc3)CC2)cc1)Nc1cccc(C(=O)N2CCCC2)c1	none (no result: Hck Nef HTS, Runt-CBFb FRET, Runt-SMMHC FRET, RanGTP-Imp inh)
COc1cc2c(C#N)c(N3CCCC3)nc(N)c2c(N)n1	Hck Nef HTS 63 | Hck-Nef confirm active
CCOc1cc(C)c(Cl)cc1S(=O)(=O)NC1CC(C)(C)NC(C)(C)C1	RanGTP-Imp inh inconclusive
Cc1c(C)c2cc(Cl)c(O)c(CN(C)C)c2oc1=O	Hck Nef HTS 87, Runt-CBFb FRET 92, Runt-SMMHC FRET 81, RanGTP-Imp inh 33 | YIC FRET counter 29
O=C(O)CCc1ccc(-c2ccc(F)cc2)n1CC1CCCO1 (stereo unspecified)	none
Cc1cccc(NC(=O)c2cc3c(s2)-c2c(C)cccc2OC3)n1	Hck Nef HTS 87, RanGTP-Imp inh 30 | YIC FRET counter 7.3
CC1CN(C(=O)CCC(=O)NCCc2ccccc2)c2ccccc2O1 (stereo unspecified)	none (no result: Hck Nef HTS, Runt-CBFb FRET, Runt-SMMHC FRET)
CCCSC1=N/C(=C\c2ccc([N+](=O)[O-])o2)C(=O)S1	Hck Nef HTS 51 (no result: RanGTP-Imp inh) | Hck-Nef confirm inactive
N#Cc1cc2c(=O)n3ccccc3nc2n(CC2CCCO2)c1=N (stereo unspecified)	none (no result: Runt-CBFb FRET, CaV13 ICDI inh, Runt-SMMHC FRET, RanGTP-Imp inh)
Cc1ccc(S(=O)(=O)/C(C#N)=C/c2c[nH]c3ccccc23)cc1	RanGTP-Imp inh inconclusive
Cc1cccc(CSCCNC(=O)Nc2ccccc2)c1	RanGTP-Imp inh inconclusive
COc1ccccc1C(=O)Nc1ccnn1C1CCN(C)CC1	none (no result: Hck Nef HTS, Runt-CBFb FRET, Runt-SMMHC FRET)
O=C(O)CCCN1C(=O)C2C3CC(C2C1=O)C1C(c2ccccc2)c2sc(=O)n(-c4ccccc4)c2SC31 (stereo unspecified)	none
Cc1cccc(NC(=O)CSc2nc3ccccc3c(=O)n2CC2CCCO2)c1 (stereo unspecified)	none (no result: Hck Nef HTS, Runt-CBFb FRET, Runt-SMMHC FRET, RanGTP-Imp inh)
COCCNC(=O)/C(C#N)=C1\N=C(N)c2ccccc21	Hck Nef HTS 53 | Hck-Nef confirm inactive
CSCCC(NS(=O)(=O)c1ccccc1F)C(=O)NCc1cccnc1 (stereo unspecified)	none (no result: Hck Nef HTS, Runt-CBFb FRET, Runt-SMMHC FRET)
CC(Sc1nc2ccc(C(=O)c3ccccc3)cc2[nH]1)C(=O)O (stereo unspecified)	none (no result: Hck Nef HTS, Runt-CBFb FRET, Runt-SMMHC FRET)
N#C/C(=C\c1ccc(-c2ccc(F)cc2)o1)C(=O)Nc1nc(-c2cccs2)cs1	RanGTP-Imp inh 19 | YIC FRET counter inactive
O=C(c1cnn(C(=O)c2cccc(S(=O)(=O)N3CCOCC3)c2)c1)c1ccccc1O	Hck Nef HTS 129 | Hck-Nef confirm active
O=c1c2ccccc2[nH]c2ccccc12	Hck Nef HTS 144, Runt-CBFb FRET 120, Runt-SMMHC FRET 83, RanGTP-Imp inh 19 (not shown: CaV13 ICDI inh) | YIC FRET counter 49
O=C(CN1CCN(Cc2ccc(F)cc2Cl)C1=O)NCCCN1CCOCC1	none
Nc1nn2cc(-c3ccccc3)nc2c2ccccc12	Hck Nef HTS 50 | Hck-Nef confirm active
CCNC(=S)N(Cc1cc2cc(C)cc(C)c2[nH]c1=O)C1CCCC1	none
COc1ccc(-c2nc3ccccc3nc2-c2ccccc2)cc1	none

Compound activity deposited in PubChem by several laboratories.
